CaV13 FRET inh – Primary screen for inhibitors of IQ motif and Ca2+-dependent inactivation inhibitor domain binding in CACNA1D, Förster resonance energy transfer in living cells, … | HEK cells, CFP/YFP FRET ICDI-IQ, plate reader, 10 min; percent FRET-ratio fall versus neutral wells | inhibition, % at 12.3 µM | hit rate 0.098% among 340,000 | AID 743397;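 active = mean replicate inhibition of at least 30% and at least 1% of replicates passing that level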;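 note: 0% = median of the neutral control wells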
ERAP1 inh – human ERAP1 aminopeptidase inhibitors, primary screen, biochemical, single point, plate reader; Endoplasmic reticulum aminopeptidase 1 (Homo sapiens), Q9NZ08; recombinant ERAP1, Leu-AMC fluorescence, 60 min; inhibition, % at 10.7 µM; hit rate 0.15% among 340,000; AID 652197, 2013;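 active = mean replicate inhibition of at least 30%, or all replicates individually reaching that 30% level; inactive = mean below 30% and not every replicate reaching it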;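 note: 0% = neutral control wells and 100% = L-leucinethiol positive control wells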
Target sequence (Q9NZ08 whole entry, looked up): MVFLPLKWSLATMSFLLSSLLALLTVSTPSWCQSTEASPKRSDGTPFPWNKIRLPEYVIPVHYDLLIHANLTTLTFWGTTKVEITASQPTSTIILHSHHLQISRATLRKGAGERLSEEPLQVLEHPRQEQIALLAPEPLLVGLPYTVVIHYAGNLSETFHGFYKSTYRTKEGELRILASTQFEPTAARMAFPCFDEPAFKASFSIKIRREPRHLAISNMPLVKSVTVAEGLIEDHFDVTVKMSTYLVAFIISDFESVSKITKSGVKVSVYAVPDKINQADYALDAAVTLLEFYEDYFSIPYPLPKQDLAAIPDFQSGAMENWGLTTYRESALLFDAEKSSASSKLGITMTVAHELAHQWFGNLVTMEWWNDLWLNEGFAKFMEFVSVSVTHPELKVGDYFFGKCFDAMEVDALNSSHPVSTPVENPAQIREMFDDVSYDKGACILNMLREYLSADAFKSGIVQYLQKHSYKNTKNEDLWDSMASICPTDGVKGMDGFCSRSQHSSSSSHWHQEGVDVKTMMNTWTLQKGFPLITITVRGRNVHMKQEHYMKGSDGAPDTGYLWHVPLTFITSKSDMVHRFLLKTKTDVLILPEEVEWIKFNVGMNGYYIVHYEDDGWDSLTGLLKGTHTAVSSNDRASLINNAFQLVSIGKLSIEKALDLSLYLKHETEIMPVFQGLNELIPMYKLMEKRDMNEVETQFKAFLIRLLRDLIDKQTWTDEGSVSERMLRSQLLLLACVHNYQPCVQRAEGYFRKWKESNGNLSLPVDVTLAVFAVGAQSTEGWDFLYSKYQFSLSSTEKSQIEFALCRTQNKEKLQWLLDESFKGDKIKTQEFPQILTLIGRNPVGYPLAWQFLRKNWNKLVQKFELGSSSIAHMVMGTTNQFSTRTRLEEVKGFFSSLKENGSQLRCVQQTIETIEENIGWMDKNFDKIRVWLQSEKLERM
PvdQ inh – P. aeruginosa PvdQ acylase inhibitors, primary screen, biochemical, fluorescence, plate reader and imaging, single point; PvdQ acylase [Pseudomonas aeruginosa LESB58]; purified PvdQ acylase; inhibition, % at 10 µM; hit rate 0.063% among 340,000; AID 488965, 2010; in the data active = inhibition above about 30%, passing the limit was not always enough;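 note: 0% = vehicle neutral wells and 100% = reference inhibitor wells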
Xi reactivation – activators of inactive X chromosome reactivation, primary screen, imaging, XiGFP fibroblasts, GFP high-content imaging, set 2 | hit rate 0.055% among 360,000 | AID 743238, 2013 | XiGFP mouse fibroblasts, % GFP-positive cells imaging, 3 d; cells co-treated with 5-aza-dC sensitizer; scaled so ellipticine positive control = 100% | activation, % at 7.58 µM;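 active = mean normalized replicate activation at least 10% and every replicate at or above 10%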;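 note: 0% = median of on-plate neutral control wells and 100% = ellipticine 6 µM median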
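Assay system – SV40-immortalized XiGFP fibroblast cells, line 68-5-11 · Buffer or medium – DMEM supplemented with 5-aza-dC as sensitizing agent · Dosing – one concentration, pinned · Benchmarks – positive control ellipticine, 6 µM final · Times – 3 days compound exposure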
* = called active by the depositor. An excerpt weighted towards active compounds, which were near 0.27% of everything screened.

For Cc1ccccc1NC(=S)NCc1ccc2c(c1)cc(C)n2C the results were CaV13 FRET inh -5, ERAP1 inh 7, PvdQ inh -10 and Xi reactivation 0.
O=C(NC[C@@H]1[C@@H](c2ccccc2)[C@@H](CO)N1C(=O)C1CCC1)NC1CCCC1 was read as Xi reactivation 0.
For CO[C@@H]1CN(C)C(=O)c2cc(NC(C)=O)ccc2OC[C@@H](C)N(C(=O)c2ccccc2F)C[C@H]1C the results were ERAP1 inh 0 and Xi reactivation 0.
`Cc1c(C(=O)NCc2ccc3c(c2)OCCO3)sc(=O)n1Cc1ccccc1F` gave CaV13 FRET inh 73* and Xi reactivation 0.
Screening COC(=O)c1cc(/C=C/c2ccccc2)on1 returned PvdQ inh 54*.
Screening CCCN1CCN(CCCNC(=O)c2cc3c(s2)-c2ccccc2OC3)CC1 returned CaV13 FRET inh 0, ERAP1 inh 18, PvdQ inh 6 and Xi reactivation 0.
Screening Cc1ccccc1-c1ccc([C@H]2[C@@H](CO)N3C(=O)CN(C(=O)c4cccnc4)C[C@H]23)cc1 returned Xi reactivation 0.
COCC(=O)Nc1ccc2c(c1)C(=O)N(C)[C@H]1CC[C@H](CC(=O)Nc3cn(C)nc3C)O[C@@H]1CO2 was read as Xi reactivation 0.
`CCN1CCN(CCCNC(=O)c2cc3c(s2)-c2ccccc2OC3)CC1` gave CaV13 FRET inh -15, ERAP1 inh 54*, PvdQ inh -32 and Xi reactivation 0.
`COc1ccc(Nc2nc(C)nc3c2oc2ccccc23)c(OC)c1` gave CaV13 FRET inh -3, ERAP1 inh 11, PvdQ inh -11 and Xi reactivation 0.
`COc1ccc(-c2ccc3c(c2)O[C@H](CN(C)C(=O)Nc2ccccc2F)[C@H](C)CN([C@@H](C)CO)S3(=O)=O)cc1` gave ERAP1 inh -2 and Xi reactivation -1.
Screening C[C@H]1CN(C)C(=O)c2ccccc2O[C@@H]1CN(C)C returned Xi reactivation 0.
O=C(O)c1cccc(NC(=O)c2cn(-c3ccccc3)nc2-c2ccncc2)c1 was read as CaV13 FRET inh -2, ERAP1 inh -36, PvdQ inh -11 and Xi reactivation 0.
CNC[C@@H]1Oc2ccc(NC(=O)NC(C)C)cc2C(=O)N(C)C[C@H]1C was read as Xi reactivation 0.
CCN1Cc2cc(C(=O)NCCN3CCCC3)nc(-c3cccc(C4=CCCC4)c3)c2[C@H]1CCO was read as Xi reactivation 0.
Screening Nc1c(C(=O)Nc2ccc(S(=O)(=O)N3CCCC3)cc2)sc2nc3ccc(OC(F)(F)F)cc3cc12 returned CaV13 FRET inh -6, PvdQ inh -6 and Xi reactivation 4.
`Cc1ccc(O)c(C(=O)/C=C/c2ccc3c(c2)OCCO3)c1` gave CaV13 FRET inh -10, ERAP1 inh 8, PvdQ inh 64* and Xi reactivation 0.
Cn1cc(C(c2ccccc2OCC(=O)O)c2cn(C)c3ccccc23)c2ccccc21 was read as CaV13 FRET inh 45*, ERAP1 inh 0, PvdQ inh -1 and Xi reactivation 0.
For CN(C(=O)CCn1c(=S)oc2ccccc21)c1ccc(F)cc1 the results were CaV13 FRET inh 4, ERAP1 inh -7, PvdQ inh 36* and Xi reactivation 0.
Screening CN(C)CCCNC(=O)C[C@@H]1CC[C@@H]2[C@@H](COc3ccc(NC(=O)NC4CCCC4)cc3C(=O)N2C)O1 returned ERAP1 inh -1 and Xi reactivation 0.
CC(C)(C)c1csc(N/N=C/c2ccc(O)cc2)n1 was read as CaV13 FRET inh 64*, ERAP1 inh 0, PvdQ inh -18 and Xi reactivation 0.
For O=[N+]([O-])c1ccc(Sc2cccc[n+]2[O-])c2nonc12 the results were CaV13 FRET inh -5, ERAP1 inh 14, PvdQ inh -2 and Xi reactivation 59*.
`Cc1cccn2c(=O)c3cc(C(N)=S)c(=N)n(CCCN4CCOCC4)c3nc12` gave CaV13 FRET inh active, PvdQ inh -8 and Xi reactivation 0.
Cc1noc(C)c1S(=O)(=O)N(C)C[C@H]1Oc2ccc(NS(=O)(=O)c3ccc(F)cc3)cc2CC(=O)N([C@@H](C)CO)C[C@@H]1C was read as ERAP1 inh -1 and Xi reactivation 0.
For CCCCn1c(N)c(N(CCOC)C(=O)C2CCCN(C(=O)c3ccc(Cl)cc3)C2)c(=O)[nH]c1=O (stereo not given) the results were CaV13 FRET inh -6, ERAP1 inh 62*, PvdQ inh -8 and Xi reactivation 0.
Screening O=c1ccc2cc3c4c(c2o1)CCCN4CCC3 returned CaV13 FRET inh 32*, ERAP1 inh -1, PvdQ inh -3 and Xi reactivation 0.
For Cc1ccc2nc(N(CCCN(C)C)C(=O)c3ccc4ncsc4c3)sc2c1 the results were CaV13 FRET inh -6, ERAP1 inh 64*, PvdQ inh -9 and Xi reactivation 0.
C[C@H]1CN([C@@H](C)CO)C(=O)c2cc(NC(=O)c3ccncc3)ccc2O[C@@H]1CN(C)Cc1ccc(C(=O)O)cc1 was read as ERAP1 inh 6 and Xi reactivation 0.
CCCOc1c(Br)cc(C2C3=C(CCCC3=O)N(C)C3=C2C(=O)CCC3)cc1OC was read as CaV13 FRET inh active, ERAP1 inh -84, PvdQ inh -4 and Xi reactivation 0.
N#CC(C#N)=C1C=CC=CN1/C(=C\c1ccccc1Cl)C(=O)c1ccccc1 was read as CaV13 FRET inh -3, PvdQ inh -7 and Xi reactivation 2.
Screening N#C/C(=C/c1ccc(N2CCCCC2)o1)C(=O)Nc1ccc2ccccc2c1 returned CaV13 FRET inh -77, ERAP1 inh -6, PvdQ inh 3 and Xi reactivation 109*.
CCCCn1c(N)c(N(CCOC)C(=O)c2ccc3c(c2)C(=O)N(c2ccccc2C)C3=O)c(=O)[nH]c1=O was read as CaV13 FRET inh -2, ERAP1 inh 0, PvdQ inh -4 and Xi reactivation 0.
For CC(C)NC(=O)C1C(c2ccc(C(F)(F)F)cc2)=Nc2ccccc2N1C(=O)c1ccco1 (stereo not given) the results were CaV13 FRET inh -10, ERAP1 inh 44* and Xi reactivation 0.
Oc1ccc(/C=N/Nc2ccnc3cc(Cl)ccc23)c(O)c1 was read as CaV13 FRET inh -20, ERAP1 inh 0, PvdQ inh -6 and Xi reactivation 68*.
For CS(=O)(=O)Nc1cccc(-c2cn3c(n2)SCC3)c1 the results were CaV13 FRET inh -13, ERAP1 inh 26, PvdQ inh 8 and Xi reactivation 0.

Compound activity as filed in PubChem.
